Data set [1] concerns the target T1, Tyrosine-protein kinase Tec (Homo sapiens) (UniProt P42680).
T1 sequence (whole entry): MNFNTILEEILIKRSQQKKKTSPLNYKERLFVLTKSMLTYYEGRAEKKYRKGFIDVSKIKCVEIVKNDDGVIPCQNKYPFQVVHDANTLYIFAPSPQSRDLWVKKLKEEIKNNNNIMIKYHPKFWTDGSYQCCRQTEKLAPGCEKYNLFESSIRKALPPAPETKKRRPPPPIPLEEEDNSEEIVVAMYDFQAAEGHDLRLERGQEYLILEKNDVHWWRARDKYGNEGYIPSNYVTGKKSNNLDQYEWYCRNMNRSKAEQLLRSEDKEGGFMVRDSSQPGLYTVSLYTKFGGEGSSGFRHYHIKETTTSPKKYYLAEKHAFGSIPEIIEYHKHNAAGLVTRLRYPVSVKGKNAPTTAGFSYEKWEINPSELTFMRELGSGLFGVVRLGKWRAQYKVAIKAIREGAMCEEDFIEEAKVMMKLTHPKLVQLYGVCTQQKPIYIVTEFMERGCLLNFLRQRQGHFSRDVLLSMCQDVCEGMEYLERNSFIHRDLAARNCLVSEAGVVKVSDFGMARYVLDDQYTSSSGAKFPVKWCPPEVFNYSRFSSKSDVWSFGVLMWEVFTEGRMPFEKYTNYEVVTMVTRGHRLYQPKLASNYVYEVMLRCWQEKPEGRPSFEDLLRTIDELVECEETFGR
As to the kind of experiment: Binding affinity to wild-type human partial length TEC (L341 to D620 residues) expressed in bacterial expression system assessed as residual binding level at 10000 nM by Kinomescan method relative to control. The method, boiled down: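 KINOMEScan competition binding panel run at 10,000 nM compound, with results expressed as percent of control binding. S(10) is the fraction of non-mutant kinases below 10% of control, out of 395 tested.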

The nature of another data set: in vivo. Particulars: rat, po, 23.6 mg/kg.

Structures are written as SMILES.

`CN(C)C/C=C/C(=O)Nc1cccc(-c2c(-c3ccccc3)oc3ncnc(N[C@H](CO)c4ccccc4)c23)c1`: in data set [1], the Activity is 5.6%. The compound further came in with an AUC(0-inf) in “in vivo” of 2980 ng·h/mL.

Values taken from ChEMBL document CHEMBL4414600, “Discovery of a Furanopyrimidine-Based Epidermal Growth Factor Receptor Inhibitor (DBPR112) as a Clinical Candidate for the Treatment of Non-Small Cell Lung Cancer” (J Med Chem, 2019).
